From ChEMBL document CHEMBL3751714, “Antileishmanial activity of novel indolyl-coumarin hybrids: Design, synthesis, biological evaluation, molecular docking study and in silico ADME prediction” (Bioorg Med Chem Lett, 2016) come the findings set out here.

≈ marks a conversion by molar mass, not a printed value.

Data set [1] in a line: Antioxidant activity of the compound assessed as DPPH radical scavenging after 30 mins by spectrophotometric analysis. Format: physicochemical. The essentials: (§1)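 DPPH radical scavenging assay. The control contained all reagents except the test compound. % scavenging = [(A control − A sample)/[…]] × 100, taken from absorbance readings.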
In general terms: The DPPH test is a chemical assay of radical scavenging.

In data set [2] the test system is Leishmania donovani. Nature of the data set: Antileishmanial activity against promastigotes of Leishmania donovani MHOM/IN/80/DD8 after 72 hrs by MTT assay. In kind it is functional, organism-based. As to conditions: MHOM/IN/80/DD8, 72 h. The essentials:
(§2)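 Cultured L. donovani promastigotes (strain […]) were exposed to the compounds. Viability was read by a modified MTT assay, in which formazan output tracks metabolically active cells. The concentration that cut growth by 50% (IC50) was found by graphic interpolation.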
In general terms: Tetrazolium assays rely on reduction of a dye to a coloured formazan, in cell work by metabolically active cells.

Data set [3] in a line: Antioxidant activity of the compound. In kind it is physicochemical. The essentials:
as §1

The next data set relates to HeLa. Nature of the data set: Cytotoxicity against human HeLa cells assessed as cell viability at 100 ug/ml by microscopic analysis. Format: cell-based. In outline: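 HeLa cells were treated at 100 μg/mL and assessed by the MTT method. Cells were also viewed under a microscope at 10X magnification.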
Data set [4] relates to Leishmania major. The data set can be described thus: Antileishmanial activity against stationary-phase promastigotes of Leishmania major MRHO/IR/75/ER assessed as parasite growth inhibition after 48 hrs by Neubar chamber method. In kind it is functional, organism-based.
Data set [5] concerns Leishmania donovani. Nature of the data set: Antileishmanial activity against promastigotes of Leishmania donovani assessed as parasite growth inhibition. Format: functional, organism-based. The essentials:
as §2

The subject of data set [6] is Leishmania major. Nature of the data set: Antileishmanial activity against promastigotes of Leishmania major MHOM/IL/67/LRC-L43 assessed as parasite growth inhibition after 24 hrs by uranyl acetate/ magnesium uranyl acetate/lead citrate staining-based electron microscopic analysis. In kind it is functional, organism-based. As to conditions: MHOM/IL/67/LRC-L43, 24 h.

Data set [7] can be described thus: Antioxidant activity assessed as ABTS radical scavenging activity by TEAC assay. In kind it is physicochemical.

`COc1ccc(OC)c(C(CC(=O)c2c(O)c3ccccc3oc2=O)c2c[nH]c3ccccc23)c1` (configuration not stated): the figures for the half-inhibitory concentration (IC50) (in data set [1]; in the data set with Leishmania donovani [2]) were 19.02 µg/mL (≈ 40.5 µM) and 99 µg/mL (≈ 211 µM), respectively.

As to `O=C(/C=C/c1ccc(O)c(O)c1)c1ccc(O)cc1O` [BUTEIN], the IC50 (as a rule, the concentration needed to halve the response being measured) in data set [3] came to 3.3 µg/mL (≈ 12.1 µM).

For `O=C1O[C@H]([C@@H](O)CO)C(O)=C1O` [ASCORBIC ACID], in data set [1], the 50% inhibitory concentration (IC50) stood at 12.8 µg/mL (≈ 72.7 µM).

On to `COc1ccc(C(CC(=O)c2c(O)c3ccccc3oc2=O)c2c[nH]c3ccccc23)c(OC)c1` (configuration not stated), for which the half-inhibitory concentration (IC50) in data set [1] was 13.24 µg/mL (≈ 28.2 µM); in the data set on Leishmania donovani [2], 250 µg/mL (≈ 531 µM).

Consider `O=C(CC(c1ccc(Cl)cc1)c1c[nH]c2ccccc12)c1c(O)c2ccccc2oc1=O` (configuration not stated), for which the results for the IC50 (in data set [1]; in the data set with Leishmania donovani [2]) were 46.35 µg/mL (≈ 104 µM) and 125 µg/mL (≈ 282 µM), respectively.

Take `N#Cc1ccc(C(CC(=O)c2c(O)c3ccccc3oc2=O)c2c[nH]c3ccccc23)cc1` (configuration not stated): the values for the IC50 (in data set [1]; in the data set on Leishmania donovani [2]) were 13.74 µg/mL (≈ 31.6 µM) and 102 µg/mL (≈ 234 µM), respectively.

As for `O=C(CC(c1c(Cl)cccc1Cl)c1c[nH]c2ccccc12)c1c(O)c2ccccc2oc1=O` (configuration not stated), the IC50 in data set [1] was 13.49 µg/mL (≈ 28.2 µM); in the data set with Leishmania donovani [2], 95 µg/mL (≈ 199 µM). Besides, the Activity result with HeLa was “Non-toxic”.

Regarding `Cc1cc(C(C)(C)C)c(O)c(C(C)(C)C)c1` [BUTYLATED HYDROXYTOLUENE], the IC50 in data set [1] is 16.5 µg/mL (≈ 74.9 µM).

Turning to `CC(C)=CCC/C(C)=C/CC/C(C)=C/COc1ccc2ccc(=O)oc2c1` [UMBELLIPRENIN], the half-maximal inhibitory concentration (IC50) with Leishmania major [4] was determined as 13.3 µM.

As for `O=C(CC(c1ccc(O)c(O)c1)c1c[nH]c2ccccc12)c1c(O)c2ccccc2oc1=O` (configuration not stated), the IC50 in data set [1] was 71.08 µg/mL (≈ 161 µM); with Leishmania donovani [2] it was 231 µg/mL (≈ 523 µM).

For `C=CC(C)(C)c1cc(/C=C/C(=O)c2ccc(O)cc2)c(OC)cc1O` [LICOAGROCHACONE A], the figures for the IC50 in the data set on Leishmania donovani [5] and in the data set on Leishmania major [6] were 2.7 µM and 2.5 µg/mL (≈ 7.39 µM), respectively.

As for `O=C(CC(c1ccccc1Cl)c1c[nH]c2ccccc12)c1c(O)c2ccccc2oc1=O` (configuration not stated), the IC50 in data set [1] was determined as 39.62 µg/mL (≈ 89.3 µM); in the data set on Leishmania donovani [2] it was 102 µg/mL (≈ 230 µM).

For the molecule `O=c1oc2ccccc2cc1C1=Nn2c(nnc2-c2ccccc2)SC1`, the IC50 in data set [7] is 39.9 µg/mL (≈ 111 µM).

Turning to `COc1ccc(C(CC(=O)c2c(O)c3ccccc3oc2=O)c2c[nH]c3ccccc23)cc1` (configuration not stated), the values for the IC50 (in data set [1]; with Leishmania donovani [2]) were 16.21 µg/mL (≈ 36.9 µM) and 174 µg/mL (≈ 396 µM), respectively.

In the case of `COc1ccc(C(CC(=O)c2c(O)c3ccccc3oc2=O)c2c[nH]c3ccccc23)cc1OC` (configuration not stated), the values for the half-maximal inhibitory concentration (IC50) (in data set [1]; in the data set with Leishmania donovani [2]) were 63.16 µg/mL (≈ 135 µM) and 212 µg/mL (≈ 452 µM), respectively.

As for `O=C(CC(c1ccccc1)c1c[nH]c2ccccc12)c1c(O)c2ccccc2oc1=O` (configuration not stated), the IC50 in data set [1] amounted to 12.4 µg/mL (≈ 30.3 µM); with Leishmania donovani [2] it was 95.5 µg/mL (≈ 233 µM).

With `O=C(CC(c1ccc(O)cc1)c1c[nH]c2ccccc12)c1c(O)c2ccccc2oc1=O` (configuration not stated), the IC50 in data set [1] was 58.91 µg/mL (≈ 138 µM); in the data set with Leishmania donovani [2], 288 µg/mL (≈ 676 µM).

As for `O=C(CC(c1ccc(F)cc1)c1c[nH]c2ccccc12)c1c(O)c2ccccc2oc1=O` (configuration not stated), the IC50 was found to be 47.35 µg/mL (≈ 111 µM) in data set [1] and 156 µg/mL (≈ 364 µM) in the data set on Leishmania donovani [2].
